Most compounds without a hit are left out; they make up all but 4.6% or so of the library.
OX1R antag-1: antagonists of human orexin 1 receptor (OX1R) | OX1R-expressing cells, FRET antagonist read-out | Orexin/Hypocretin receptor type 1 (Homo sapiens), O43613 | 1.8% of 330,000 active | inhibition, % at 6.6 µM; in the data active means inhibition mostly above about 38%, no sharp cut-off; inactive means mostly below about 40%;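 further: 0% = agonist challenge alone and 100% = reference antagonist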
GPR7 antag: GPR7 receptor antagonists, primary screen, cell-based, fluorescence, single concentration; Neuropeptides B/W receptor type 1 (Homo sapiens), P48145; GPR7-expressing cells, fluorescence antagonist assay; inhibition, % at 4.4 µM; 1.1% of 290,000 active; in the data active means inhibition above about 16%, passing the limit was not always enough;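 further: cells stimulated with the agonist NPW; 0% = agonist with vehicle and 100% = vehicle without agonist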
Target sequence (P48145 whole entry, looked up): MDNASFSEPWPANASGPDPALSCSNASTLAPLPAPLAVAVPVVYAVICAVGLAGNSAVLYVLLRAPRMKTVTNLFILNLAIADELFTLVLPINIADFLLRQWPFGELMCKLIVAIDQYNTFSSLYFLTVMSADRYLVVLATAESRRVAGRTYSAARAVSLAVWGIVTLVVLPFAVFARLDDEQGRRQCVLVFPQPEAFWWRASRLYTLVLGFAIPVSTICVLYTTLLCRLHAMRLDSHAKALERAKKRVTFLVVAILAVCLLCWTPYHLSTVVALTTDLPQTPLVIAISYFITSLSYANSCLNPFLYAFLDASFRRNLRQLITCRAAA
CHO parental Ca: ATP-evoked calcium signal inhibitors, parental CHO, primary screen, counter-screen for OX1R antagonist project, cell-based, fluorescence, Fluo-8 calcium dye | parental CHO-K1, ATP-induced calcium, Fluo-8 fluorescence | inhibition, % at 5.6 µM | 0.63% of 330,000 active | AID 463079, 2010;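 active means inhibition above that plate's mean sample inhibition plus 3 SD, cut at about 26% in these data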;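 further: 0% = ATP-challenged DMSO wells and 100% = DMSO wells without ATP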
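Material: parental CHO cells / Compound: single nominal dose of 5.6 µM per compound / Signal: Fluo-8 fluorescence / Replicates: singlicate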
TAAR1 agonist: human TAAR1 agonists, primary screen, Fluo-8 calcium fluorescence, CHO RD-HGA16 cells | Trace amine-associated receptor 1 (Homo sapiens), Q96RJ0 | vehicle wells 0%, saturating PEA agonist 100% | activation, % at 3 µM | 0.99% of 360,000 active;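 active means activation above the mean activation of all test compounds in the run plus 3 SD, cut at about 38% in these data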
Target sequence (Q96RJ0 whole entry, looked up): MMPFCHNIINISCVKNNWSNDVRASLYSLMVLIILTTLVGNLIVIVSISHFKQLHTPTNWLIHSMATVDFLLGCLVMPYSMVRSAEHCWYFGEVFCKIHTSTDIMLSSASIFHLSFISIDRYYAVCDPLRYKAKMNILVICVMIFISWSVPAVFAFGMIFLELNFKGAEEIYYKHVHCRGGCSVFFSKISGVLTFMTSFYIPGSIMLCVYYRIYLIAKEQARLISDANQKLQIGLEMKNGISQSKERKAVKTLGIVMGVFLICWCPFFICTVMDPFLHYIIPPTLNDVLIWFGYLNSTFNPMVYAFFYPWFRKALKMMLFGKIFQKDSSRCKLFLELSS
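Assay system – CHO-derived RD-HGA16 cells with stable Gα16 and human TAAR1 · Compound dosing – one-point dosing at 3 µM (nominal) · Incubation – 17-24 h seeding, 75 min 37 °C dye, 30 min RT · Measured by – kinetic Fluo-8 calcium fluorescence · Control set – DMSO vehicle as 0%, PEA at EC100 as 100% · Repeats – single well for each compound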
OX1R antag-2: OX1R (HCRTR1) antagonists, primary screen, fluorescence, CHO/OX1R cells, Fluo-8 calcium, orexin A; inhibition, % at 5 µM; 0.43% of 330,000 active; Orexin/Hypocretin receptor type 1 (Homo sapiens), O43613; Fluo-8 calcium fluorescence;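 active means inhibition above its plate's threshold, mean inhibition of all tested compounds on the plate plus 3 SD, cut at about 37% in these data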;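 further: 0% = orexin A challenge wells and 100% = SB-334867-A antagonist wells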
TAAR1 antag: human TAAR1 antagonists, primary screen, Fluo-8 calcium fluorescence, CHO RD-HGA16 cells; antagonist; inhibition, % at 3 µM; 1.5% of 360,000 active; AID 624466, 2012;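 active means inhibition above a per-plate cutoff, the mean inhibition of test compounds on that plate plus 3 SD, cut at about 49% in these data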;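 further: 0% = DMSO plus EC80 beta-PEA response and 100% = DMSO alone without agonist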
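Material: CHO RD-HGA16 cells bearing hTAAR1; compound dosing: one-point dosing, 3 µM nominal final; schedule: dye loading 75 min at 37 °C, then 30 min room temperature; measured by: calcium fluorescence with Fluo-8; control set: vehicle and agonist controls; replication: n of 1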
GPR7 antag cf: GPR7 receptor antagonists, confirmation, cell-based, fluorescence, single concentration. shares compounds with GPR7 antag. GPR7-expressing cells, calcium fluorescence antagonist mode. inhibition, % at 4.4 µM. 52% of 2,400 active. AID 1952, 2009; in the data active means inhibition above about 24%;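 further: stimulated with the GPR7 agonist NPW; 0% = agonist plus vehicle and 100% = vehicle alone without agonist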
MCHR1 antagonist: MCHR1 antagonists in cells, counter-screen for GPR7 antagonist project, cell-based, fluorescence, human. shares compounds with GPR7 antag. MCHR1-expressing cells, fluorescence antagonist assay. inhibition, % at 4.4 µM. 62% of 2,400 active; in the data active means inhibition above about 22%;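 further: 0% = vehicle with agonist and 100% = vehicle without agonist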
* hit, by the source's call; nt = no result given.

SMILES	OX1R antag-1	GPR7 antag	CHO parental Ca	TAAR1 agonist	OX1R antag-2	TAAR1 antag	GPR7 antag cf	MCHR1 antagonist
CC(Oc1ccccc1)C(=O)N1CCN=C1SCc1cccc(F)c1 (configuration not stated)	9.2	11.4	-12.0	8.9	-16.6	10.1	nt	nt
NC(=O)c1ncn([C@@H]2O[C@H](C(=O)Nc3ccc(C(=O)N4CCCCC4)cc3)[C@@H](O)[C@H]2O)n1	nt	nt	nt	1.2	nt	-33.4	nt	nt
CCCCCC(=O)N1C[C@H](O)[C@@H](n2cc(-c3ccc(F)cc3)nn2)C[C@@H]1c1ccc(OC)cc1	nt	nt	nt	1.8	nt	20.4	nt	nt
COc1ccc(NC(=O)CSc2ccccc2)c([N+](=O)[O-])c1	8.7	-7.6	-9.8	0.9	-35.4	-7.6	nt	nt
Cc1onc(-c2c(F)cccc2Cl)c1-c1ncc(-c2ccc(Cl)cc2)o1	nt	nt	nt	1.8	nt	0.8	nt	nt
CC(=O)Nc1ccc(S(=O)(=O)N2CCN(c3nc4ccccc4n3CC(C)C)CC2)cc1	nt	27.4*	nt	5.1	nt	12.9	-9.6	5.0
CC1Sc2ccc(S(=O)(=O)N3CCC(C(=O)Nc4ccc(Cl)cc4)CC3)cc2NC1=O (configuration not stated)	13.8	60.7*	53.7*	4.0	21.8	43.8	68.1*	70.0*
COC(=O)[C@@]1(Cc2ccc(F)cc2)[C@H]2c3cc(C(=O)N4CCCC4)n(Cc4ccc(C(F)(F)F)nc4)c3C[C@H]2CN1C(=O)c1ccccc1	19.4	28.8*	-21.7	12.6	-15.7	8.3	38.9*	22.2*
Oc1ccccc1C1=NC(c2ccccc2)NC(c2ccccc2)C1 (configuration not stated)	nt	nt	nt	4.0	nt	7.8	nt	nt
O=C(COC(=O)[C@H](Cc1ccccc1)NC(=O)c1cccs1)Nc1ccccc1C(F)(F)F	15.3	22.9*	-19.4	-0.3	-15.6	15.1	39.0*	32.2*
CCOC(=O)N1CCN(C(=O)C[C@@H]2C[C@@]3(C(=O)OCC)CCC=C3N(Cc3ccc(Cl)cc3Cl)C2=O)CC1	nt	nt	nt	-1.5	nt	-18.3	nt	nt
COc1cc(CNC2CCCCCC2)cc(OC)c1O	8.1	-13.4	-0.1	4.2	3.0	-2.1	nt	nt
CSc1cccc(NC(=O)Nc2nc3c(C)cccc3s2)c1	22.0	23.2	14.3	4.5	4.4	38.2	33.1*	76.0*
O=C(CSc1nnnn1-c1ccccc1)N1CCc2ccccc2C1	18.8	-8.2	-21.1	3.4	-9.9	12.7	nt	nt
COc1ccc(NC(=O)C(OC(=O)c2cnccn2)c2ccccc2)cc1Cl (configuration not stated)	23.5	31.6*	-11.3	1.9	-12.4	-24.1	18.8	20.0
O=C1CCCCCN1C(=O)c1ccccc1	nt	nt	nt	0.8	nt	1.2	nt	nt
CC(=O)Nc1ccc(S(=O)(=O)NCCC(=O)OC(C)C(=O)c2ccc(C)cc2)cc1 (configuration not stated)	34.7	27.1*	17.6	5.2	-6.5	28.3	20.1	45.5*
O=C(NCc1ccco1)c1cc([N+](=O)[O-])ccc1N1CCCCC1	34.1	6.5	-11.1	2.9	-23.3	-10.7	nt	nt
CC(=O)c1ccc(COC(=O)Cc2ccc([N+](=O)[O-])cc2)cc1	21.2	29.7*	-3.2	2.3	2.2	26.1	39.1*	52.4*
CN(C(=O)c1cc([N+](=O)[O-])ccc1N1CCCC1)C1CCCCC1	31.4	33.5*	-20.4	-1.6	-25.9	2.0	29.3*	24.0*
COc1ccc(-c2c(C(=O)c3ccc(Br)cc3)[nH]c(N)c2C(=O)NCCc2c[nH]c3ccccc23)cc1OC	nt	nt	nt	10.0	nt	44.1	nt	nt
CC(=O)c1ccc(OCC(=O)Nc2ccccc2N2CCCC2)cc1	18.2	-2.0	-13.2	-1.6	-22.7	-29.7	nt	nt
C[C@H]1CN([C@@H](C)CO)C(=O)c2cc(Br)cnc2O[C@@H]1CN(C)C(=O)CN(C)C	nt	nt	nt	3.6	nt	5.3	nt	nt
CCc1nnc(NC(=O)C2Cc3ccccc3CN2S(=O)(=O)CC)s1 (configuration not stated)	19.4	-1.2	-4.9	-0.1	-36.7	10.1	nt	nt
COc1cc(/C=C2\SC(=S)N(C(Cc3ccccc3)C(=O)O)C2=O)ccc1O (configuration not stated)	26.2	22.0*	19.7	23.7	26.8	8.8	9.4	19.8
SMILES	OX1R antag-1	GPR7 antag	CHO parental Ca	TAAR1 agonist	OX1R antag-2	TAAR1 antag	GPR7 antag cf	MCHR1 antagonist
Cc1nn(C)c(C)c1Nc1ccc(N2C(=O)C3C4C=CC(C4)C3C2=O)cc1[N+](=O)[O-] (configuration not stated)	23.0	26.3*	2.5	-0.2	-9.4	-14.2	1.6	5.5
CSc1nsc(SC)c1C(=O)N1CCN(S(=O)(=O)c2ccc(C)cc2)C1C(C)C (configuration not stated)	31.0	26.8*	-23.6	9.3	-17.2	49.2*	16.6	45.7*
Cc1ccccc1OCC(O)CNC1CCC(NCC(O)COc2ccccc2C)CC1 (configuration not stated)	-15.7	77.0*	16.0	4.5	-18.4	11.6	82.9*	80.1*
CCC(C)[C@H](NC(=O)C1(c2ccccc2)CCN(C(=O)OC(C)(C)C)CC1)C(=O)N[C@@H](C(=O)O)c1ccccc1 (some centres not stated)	16.4	27.3*	2.0	0.4	8.9	10.7	1.2	2.0
CN1/C(=C\C(=S)NC(=O)c2cccc(Br)c2)C(C)(C)c2ccccc21	12.0	-1.6	-11.5	1.3	-19.7	1.1	nt	nt
CNc1ccccc1C(=O)OCC(=O)c1ccccc1	27.0	-5.7	-15.1	nt	-32.5	nt	nt	nt
CCOc1ccc2[nH]c3c(N4CCc5ccccc5C4)ncnc3c2c1	13.5	-8.6	-15.7	0.7	-9.1	-8.5	nt	nt
O=C(Nc1ccc(F)cc1F)NC1CCN(S(=O)(=O)c2ccc(F)cc2)CC1	4.9	37.0*	-9.4	3.1	-6.5	7.0	18.0	6.1
COc1cccc(CN2CCC(N(CCc3ccccc3)Cc3ccccc3)CC2)c1OC	4.6	23.2*	-19.2	4.3	-33.0	4.8	35.0*	40.5*
CCOC(=O)c1c(-c2ccccc2)oc2ccc(OCC(O)CNCCN(C)C)cc12 (configuration not stated)	-0.9	72.3*	4.8	2.8	-21.6	15.9	60.0*	69.3*
NCC12CC3CC(C1)CC(c1ccc(Br)cc1)(C3)C2	1.9	47.6*	-4.4	41.6*	-7.8	22.3	28.7*	32.8*
CCn1c(Cc2ccccc2)nnc1SCc1ccc([N+](=O)[O-])cc1	16.5	32.0*	-9.4	0.9	-22.2	-11.6	13.8	-2.3
CCN1CCN(C(=O)c2ccc3c(c2)N(Cc2ccc(C)cc2)CCS3)CC1	18.8	nt	-30.8	2.9	-18.9	-21.8	nt	12.5
Cc1cc(C)c(S(=O)(=O)NCC2CCC(C(=O)NCCCN3CCOCC3)CC2)c(C)c1 (configuration not stated)	nt	21.7*	nt	20.9	nt	-13.5	12.3	7.2

Bioassay records (PubChem BioAssay)
